# Bioassay records from PubChem.
# HCV NS3 hel inh – inhibitors of HCV NS3 helicase, primary screen, biochemical, Cy5 molecular beacon fluorescence. Hepatitis C virus NS3 helicase. inhibition, % at 10.9 µM. NS3 helicase DNA unwinding. hit rate 0.56% among 290,000;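 active = inhibition above the mean of all tested compounds plus 3 SD, set per campaign, cut at about 35% in these data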
#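 Assay system: hepatitis C virus NS3 helicase domain fragment enzyme. Also added: annealed dual-labelled DNA beacon duplex, ATP-started. Timing: 1 h reaction at 25 °C, ATP-initiated. Technique: Cy5 fluorescence at 0 and 60 min, beacon hairpin quenching. Evaluation: % inhibition of unwinding. Replication: one well per compound.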
# ZTA counter – counter-screen for EBNA-1 inhibitors: inhibitors of Epstein-Barr virus ZTA | ZTA-DNA binding, fluorescence polarization | hit rate 0.15% among 320,000 | AID 2234 | inhibition, % at 11 µM; in the data active = inhibition above about 33%
# Target sequence (P03206 whole entry, looked up): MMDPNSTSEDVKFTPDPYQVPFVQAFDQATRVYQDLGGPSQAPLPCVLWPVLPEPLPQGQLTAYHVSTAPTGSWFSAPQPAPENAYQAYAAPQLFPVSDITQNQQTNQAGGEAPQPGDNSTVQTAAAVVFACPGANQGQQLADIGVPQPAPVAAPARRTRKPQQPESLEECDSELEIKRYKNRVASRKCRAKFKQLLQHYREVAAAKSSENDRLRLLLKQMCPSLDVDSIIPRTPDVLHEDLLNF
# PfM18AAP inh-1 – PfM18AAP inhibitors, malaria aminopeptidase, primary screen, biochemical, QFRET, recombinant enzyme; M18 aspartyl aminopeptidase (Plasmodium falciparum 3D7); H-Glu-NHMec fluorogenic cleavage; inhibition, % at 7.35 µM; hit rate 1.2% among 290,000; AID 1822, 2009;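 active = inhibition above the campaign mean inhibition over all tested compounds plus 3 SD, cut at about 28% in these data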
# HCV core dimer – inhibitors of HCV core protein dimerization, primary screen, biochemical, TR-FRET, high-throughput; inhibition, % at 5 µM; AID 1899, 2009; hit rate 0.33% among 300,000; TR-FRET GST/Flag-core106 dimerization, 1536-well;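 active = inhibition above the mean of all tested compounds plus 3 SD, set per screening campaign, cut at about 45% in these data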
#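 Assay system: Tagged HCV core106 pair (GST and Flag) | Buffer or medium: KF-containing HEPES buffer, pH 7.45, DTT, CHAPS, BSA | Also added: Eu donor and XL665 acceptor anti-tag antibodies | Dosing: One concentration, 5 µM, in 0.5% DMSO | Timing: 4 h at 22.5 °C | Technique: TR-FRET 671 and 617 nm emission | Repeats: Singlicate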
# ALR H2O2 inh – inhibitors of human ALR sulfhydryl oxidase, primary screen, biochemical, H2O2 detection, HRP-luminol luminescence, single point | FAD-linked sulfhydryl oxidase ALR (Homo sapiens), P55789 | purified ALR, DTT oxidation | inhibition, % (no concentration beside the values) | hit rate 3.8% among 290,000;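 active = mean replicate inhibition above about 79%, with every replicate also reaching it, limit read from the data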
# EBNA-1 inh – EBNA-1 DNA-binding inhibitors, primary screen, biochemical, fluorescence polarization | AID 1950, 2009 | inhibition, % at 14.8 µM | hit rate 0.34% among 300,000; in the data active = inhibition above about 28%
# PfM18AAP inh-2 – PfM18AAP inhibitors, malaria aminopeptidase, confirmation, biochemical, QFRET, recombinant enzyme, triplicate | shares compounds with PfM18AAP inh-1 | H-Glu-NHMec fluorogenic cleavage | inhibition, % at 7.35 µM | hit rate 28% among 2,400;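 active = mean inhibition over replicate wells above the hit cutoff set for the earlier primary screen, cut at about 29% in these data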
# CTSL1 counter – cathepsin L1 inhibitors, retest, confirmation, counter-screen for PFM18AAP inhibitor project, biochemical, QFRET, triplicate; shares compounds with PfM18AAP inh-1; purified cathepsin L1, Z-Leu-Arg-MCA fluorescence; inhibition, % at 5.96 µM; 2,400 tested, under 10 active;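 active = average inhibition across replicates above the hit cutoff set in the earlier primary screen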
# Target sequence (P07711 whole entry, looked up): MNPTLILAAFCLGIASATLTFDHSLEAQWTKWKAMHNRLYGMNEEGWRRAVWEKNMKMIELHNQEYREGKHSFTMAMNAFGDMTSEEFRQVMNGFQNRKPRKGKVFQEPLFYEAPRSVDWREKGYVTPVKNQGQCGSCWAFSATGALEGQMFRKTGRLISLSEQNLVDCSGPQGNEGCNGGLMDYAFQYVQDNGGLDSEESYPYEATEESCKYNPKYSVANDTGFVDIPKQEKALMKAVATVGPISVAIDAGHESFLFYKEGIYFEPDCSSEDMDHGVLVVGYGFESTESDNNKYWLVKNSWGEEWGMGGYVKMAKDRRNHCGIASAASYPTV
# EBNA-1 confirm – EBNA-1 DNA-binding inhibitors, retest, confirmation, biochemical, fluorescence polarization, triplicate. shares compounds with EBNA-1 inh. Recombinant EBNA-1 DBD, Cy5-DNA fluorescence polarization. inhibition, % at 14.8 µM. hit rate 35% among 830;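 active = mean inhibition across replicates above a set limit taken from the earlier primary screen, cut at about 28% in these data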
# ZTA DNA inh trip – EBV Zta DNA binding inhibitors, counter-screen for EBNA-1 inhibitor project, biochemical, fluorescence polarization, triplicate; shares compounds with EBNA-1 inh; Zta-ZRE DNA binding, Cy5 fluorescence polarization; inhibition, % at 11.1 µM; 830 tested, under 10 active; AID 2328, 2010;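 active = mean inhibition over triplicates above a set limit taken from the primary EBNA-1 screen, cut at about 37% in these data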;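 also: purified full length Zta protein with Cy5 labeled ZRE DNA probe; inhibitors lower polarization by freeing the labeled DNA probe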
# Zta DNA confirm – EBV Zta binding to ZRE DNA, inhibitors, confirmation, biochemical, fluorescence polarization, triplicate. shares compounds with ZTA counter. inhibition, % at 11.1 µM. hit rate 30% among 320. AID 2361, 2010;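 active = mean inhibition across triplicate runs above the hit threshold derived for the original primary screen, cut at about 33% in these data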
# EBNA-1 counter – EBNA-1 DNA-binding inhibition, counter-screen for ZTA inhibitor project, biochemical, fluorescence polarization. inhibition, % at 14.8 µM. 320 tested, under 10 active. AID 2362, 2010. shares compounds with ZTA counter; call rule not given here
# A number is an active result; – = inactive; · = no result shown. Most compounds without a hit are left out; they make up all but 5.2% or so of the library.
SMILES,HCV NS3 hel inh,ZTA counter,PfM18AAP inh-1,HCV core dimer,ALR H2O2 inh,EBNA-1 inh,PfM18AAP inh-2,CTSL1 counter,EBNA-1 confirm,ZTA DNA inh trip,others
Cc1cc(=O)[nH]c(SCC(=O)Nc2ccc(C)c(S(=O)(=O)N3CCCCC3)c2)n1,–,–,–,–,–,–,·,·,·,·,
COc1ccc(/C=N/n2cnc3c([nH]c4ccc(Br)cc43)c2=O)cc1CN1CCOCC1,–,–,–,–,–,–,·,·,·,·,
CC1=CC2=NC(=O)/C(=C\c3ccc(-c4cccc(Cl)c4)o3)C(=N)N2O1,–,–,–,–,–,29,·,·,–,–,
Cc1cccc(C)c1NC(=O)C(NC(=O)CN1C(=O)c2ccccc2C1=O)c1ccccc1 (centres undefined),–,–,–,–,–,29,·,·,–,–,
COc1c(/C=N/NC(=O)c2ccccc2O)c(CCN(C)C(C)=O)cc2c1OCO2,–,–,–,–,–,–,·,·,·,·,
C=CCOc1ccc(/C=C2\SC(=S)N(NS(=O)(=O)c3ccccc3)C2=O)cc1,–,–,–,–,·,–,·,·,·,·,
Nc1c(C(=O)Nc2ccc3c(c2)OCCO3)nnn1Cc1cccc(Cl)c1,·,–,·,–,–,54,·,·,108,–,
COc1ccc(C2=NN(C(C#N)c3ccc(OC)cc3)C(c3ccccc3)C2)cc1 (centres undefined),–,35,–,–,–,–,·,·,·,·,Zta DNA confirm=–;EBNA-1 counter=–
COc1cc(Cn2c(N)c(C#N)c3nc4ccccc4nc32)cc(OC)c1,–,–,–,–,–,92.5,·,·,–,–,
CSC1=N/C(=C\c2ccc(C)cc2)C(=O)S1,–,–,–,–,·,–,·,·,·,·,
Cc1ccc(NC(=O)c2cnc(SCC(=O)c3ccccc3)n(C)c2=O)cc1,·,–,·,–,–,–,·,·,·,·,
CCC(C(=O)O)n1cnc2scc(-c3ccc(C)c(C)c3)c2c1=O (centres undefined),–,117,–,–,93,–,·,·,·,·,Zta DNA confirm=–;EBNA-1 counter=–
CCOc1ccc(NC(=O)N(CCCN2CCOCC2)Cc2cccnc2)cc1,–,–,–,–,–,–,·,·,·,·,
CC(=O)c1sc(NC(=O)COc2ccc(Br)cc2)nc1C,–,–,–,–,–,43,·,·,–,–,
O=C(O)CCSc1ccccn1,–,–,–,–,–,–,·,·,·,·,
CC(=O)c1ccc(NC(=S)Nc2ccc3[nH]c(=O)[nH]c3c2)cc1,–,–,–,–,–,–,·,·,·,·,
CC(C)(C)c1nnc(NC(=O)c2ccc3c(c2)OCO3)s1,–,–,43,–,–,–,–,–,·,·,
Cc1c(O)ccc(/C=N/Nc2ncccc2[N+](=O)[O-])c1O,–,–,43,–,–,–,–,–,·,·,
N#CC1=C(N)Nc2ncnn2C1c1ccccc1 (centres undefined),–,–,38,–,–,–,–,–,·,·,
N#C/C(=C/c1ccncc1)c1nc2ccccc2s1,–,–,–,–,–,–,·,·,·,·,
Cc1c(C)n(Cc2ccccc2)c2ncnc(NN)c12,–,39,34,–,–,–,–,–,·,·,Zta DNA confirm=–;EBNA-1 counter=–
COc1ccc(N=C2NC(=O)/C(=C/C=C/c3ccccc3)S2)cc1,–,–,–,–,–,32,·,·,29,–,
Cn1c(SCC(=O)c2ccc(O)c(O)c2)nnc1-c1cccs1,–,–,46,–,99,–,–,–,·,·,
Cn1c(SCC(=O)c2ccc(O)c(O)c2)nnc1-c1ccccc1,–,·,48,·,93,·,–,–,·,·,
CCC(C)(C(=O)NC1CCCCC1)N(CC1CCCO1)C(=O)CNC(=O)c1ccccc1 (centres undefined),–,–,35,–,–,–,–,–,·,·,
SMILES,HCV NS3 hel inh,ZTA counter,PfM18AAP inh-1,HCV core dimer,ALR H2O2 inh,EBNA-1 inh,PfM18AAP inh-2,CTSL1 counter,EBNA-1 confirm,ZTA DNA inh trip,others
COc1ccc(NC(=O)C2CCN(C(=O)Nc3ccccc3)CC2)cc1S(=O)(=O)N(C)C,·,–,·,·,–,·,·,·,·,·,
Cc1c(C(=O)Nc2ccc(S(=O)(=O)Nc3ncccn3)cc2)oc2ccccc12,·,–,·,·,·,·,·,·,·,·,
C#Cc1ccc([C@@H]2C=C(C(=O)N3CCN(Cc4ccc5c(c4)OCO5)CC3)O[C@H](OCCCCO)C2)cc1,–,–,–,–,–,–,·,·,·,·,
CCCCCCCCCCC[N+](C)(C)CC/C=C1/c2ccccc2Sc2ccc(Cl)cc21,–,40,–,–,–,–,·,·,·,·,Zta DNA confirm=–;EBNA-1 counter=–
O=c1c(-c2cc3ccccc3o2)[n+]([O-])c2ccccc2n1OCc1ccccn1,–,–,–,–,–,–,·,·,·,·,
COc1cc(CNCCc2c[nH]c3ccccc23)ccc1OCc1ccc(F)cc1,–,35,–,–,·,–,·,·,·,·,Zta DNA confirm=–;EBNA-1 counter=–
O=C(c1ccc(N2CCOCC2)cc1)N1CCCC(Nc2ccccc2)C1 (centres undefined),–,–,–,–,–,–,·,·,·,·,
OC(Cn1cnnc1)c1ccccc1 (centres undefined),–,53,79,–,·,–,76,–,·,·,Zta DNA confirm=–;EBNA-1 counter=–
CSc1nc2nc3c(cn2n1)C(=O)CC(c1ccccc1)C3 (centres undefined),–,–,34,–,–,–,–,–,·,·,
NS(=O)(=O)c1ccc(-c2ccc(/C=C3\NC(=S)NC3=O)o2)cc1,–,–,37,–,–,–,–,–,·,·,
CCCOC(=O)c1ccc(NC(=O)Cc2cccs2)cc1,–,–,–,–,–,–,·,·,·,·,
CCONC(=NC)c1nonc1N,–,–,–,–,–,–,·,·,·,·,
COC(=O)c1sc(NC(=O)COc2ccc(OC)cc2)nc1C,–,–,–,–,–,30,·,·,–,–,
COc1ccccc1CNC(=O)C1CCN(C(=O)N(C)C)CC1,–,–,–,–,·,78,·,·,–,–,
Cc1onc(-c2ccccc2)c1C(=O)N1CCN(c2ccccc2F)CC1,–,–,–,–,–,–,·,·,·,·,
